According to PubChem BioAssay AID449755 (Broad Institute, 2010):
Results filed as inconclusive are left out. Activity calls are given as the source filed them.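 Rule for the calls: active = compounds raising caspase signal whose fitted AC50 is at most ten times the top tested dose; inconclusive = flat fit with 30 to 70% activity, or failed fit; inactive = the rest.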

System: HMC 1-8 low-A1 cells, caspase-3/7 luminescence, 3 h
Assay: caspase activation in low-A1 HMC 1-8 cells, dose response, counter-screen for A1 inhibitor project, cell-based, caspase luminescence (AID 449755)
In short: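 Test system: low-A1 HMC 1-8 human cancer cell line; Input: 2500 cells/well; Buffer or medium: RPMI-1640 growth medium with 10% FBS; Compound: pin-transferred compound; Times: 3 h compound exposure, 37 °C/5% CO2, 1 h room-temperature detection; Measured by: caspase-3/7 DEVD luminescence; Evaluation: caspase-3/7 activation, marking off-target non-A1 activity.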

SMILES	AC50
CN1C2CCC1/C(=C/c1ccccn1)C(=O)/C2=C\c1ccccn1	> 35 µM (inactive)
Cc1ccc(C=C2C(Cl)=C(Cl)C(Cl)=C2Cl)cc1	12.9 µM
Cc1cccc(C)c1NC(=O)C(Cl)C(=O)c1ccccc1 (configuration not stated)	> 35 µM (inactive)
C=CC(=O)Nc1ccc(CN2C(=O)N(c3c(Cl)c(OC)cc(OC)c3Cl)Cc3cnc(NCCCCN(CC)CC)nc32)cc1	> 35 µM (inactive)
Cc1ccc(NC(=O)CSc2nc3nc(C)c(Br)cc3[nH]2)cc1F	> 35 µM (inactive)
CC(C)CCN(C(=O)Cc1ccc(Cl)c(Cl)c1)c1c(N)n(Cc2ccccc2)c(=O)[nH]c1=O	24.3 µM
Cc1ccc(NC(=S)NC(NC(=O)Cc2cccc3ccccc23)C(Cl)(Cl)Cl)cc1 (configuration not stated)	27 µM
COc1ccc(Oc2cc(NC(=O)c3nn(C)cc3[N+](=O)[O-])cc([N+](=O)[O-])c2)cc1	> 35 µM (inactive)
COc1cc(CN2CCN(c3cc(C)ccc3C)CC2)ccc1O	> 35 µM (inactive)
CC(C)Cn1c(O)c(/C=C2\C=NN=C2c2ccccc2)sc1=S	> 35 µM (inactive)
CC(=O)Nc1sc(N/N=C\c2cccc(Cl)c2)nc1-c1cccs1	> 35 µM (inactive)
Cc1c(C=O)c(C=O)c(C)n1Cc1ccccc1	> 35 µM (inactive)
O=C(NC1CCCCC1)c1cccc2c1C(=O)c1ccc(-c3ccc(OC(F)(F)F)cc3)cc1S2(=O)=O	> 35 µM (inactive)
N#CC(C#N)=C1C=CC=CN1/C(=C\c1ccccc1Cl)C(=O)c1ccccc1	27.9 µM
COc1cc(NC(=O)c2cccc(C)c2)ccc1NC(=O)c1cc2ccccc2o1	> 35 µM (inactive)
CC(C)N=c1scc(-c2ccco2)n1/N=C/c1ccc(O)c(O)c1	> 35 µM (inactive)
O=C(NC[C@H]1CCCO1)c1cccc2c1C(=O)c1ccc(-c3ccc(F)cc3OCc3ccccc3)cc1S2(=O)=O	> 35 µM (inactive)
Cc1ccc(C(=O)/C=C\C(=O)c2ccc(C)cc2)cc1	> 35 µM (inactive)
N#C/C(=C\c1ccc(OCc2ccccc2)cc1)C(=O)Nc1nc2c(s1)CCN(Cc1ccccc1)C2	> 35 µM (inactive)
CSC[C@@H]1NC(=S)N(c2ccc(C)cc2)C1=O	> 35 µM (inactive)
Cc1ccc(CS(=O)(=O)c2ncc(Cl)c(C(=O)Nc3nnc(C(C)C)s3)n2)cc1	> 35 µM (inactive)
CCOC(=O)COc1ccccc1/C=C\[N+](=O)[O-]	> 35 µM (inactive)

SMILES	AC50
CC1=NNC(=O)/C1=C\c1cn(-c2ccccc2)nc1-c1cccs1	> 35 µM (inactive)
COC(=O)CSc1nc(N)c2c3c(sc2n1)C(c1ccccc1)SC(c1ccccc1)C3 (configuration not stated)	> 35 µM (inactive)
CCc1nnc(NC(=O)CSc2nc(-c3ccccc3)cc(-c3ccc(F)cc3)c2C#N)s1	> 35 µM (inactive)
CC(C)(C)c1ccc(C(=O)Nc2ccc(O)c3c(=O)cc(-c4cccc(Cl)c4)oc23)cc1	> 35 µM (inactive)
CC(C)c1cccc(-c2ccc3c(c2)S(=O)(=O)c2cccc(C(=O)NCc4ccccc4Cl)c2C3=O)c1	> 35 µM (inactive)
COC(=O)c1ccc2c(c1)C(C)(C)C(/C=C/c1ccccc1O)=[N+]2C	8.58 µM
CC(C)(C)c1ccc2c(c1)OC(C(=O)N/N=C\c1ccc[nH]1)CO2 (configuration not stated)	> 35 µM (inactive)
CCc1ccccc1NC(=O)C(CC)Sc1nc2cc3c(cc2c(=O)n1Cc1ccco1)OCO3 (configuration not stated)	> 35 µM (inactive)
COc1ccc2c(c1)[nH]c1c(=O)n(/N=C/C3C(C)C=C(C)CC3C)c(=O)[nH]c12 (configuration not stated)	> 35 µM (inactive)
O=C(Nc1ccc2oc(-c3ccccc3Cl)nc2c1)c1cncc(Br)c1	> 35 µM (inactive)
Cc1cc(C)n(-c2nc(Nc3ccccc3C)nc(-n3nc(C)cc3C)n2)n1	> 35 µM (inactive)
COc1ccc(-c2ccc3c(c2)S(=O)(=O)c2cccc(C(=O)NCCOc4ccccc4)c2C3=O)cc1OC	> 35 µM (inactive)
COc1ccc(OC)c(NC(=O)c2cc(-c3cc(C)ccc3O)n[nH]2)c1	> 35 µM (inactive)
COc1ccc(NC(=S)NC(NC(=O)/C=C/c2ccccc2)C(Cl)(Cl)Cl)cc1 (configuration not stated)	> 35 µM (inactive)
CCn1c(SCC(=O)c2ccccc2)nnc1-c1cc2cc(Br)ccc2o1	> 35 µM (inactive)
COc1ccccc1CCNC(C)CCc1ccc(O)cc1 (configuration not stated)	> 35 µM (inactive)
CCOC(=O)C1=C(c2ccccc2)O/C(=C(/C#N)C(F)(F)F)S1	> 35 µM (inactive)
O=C1/C(=C/c2ccc(N3CCOCC3)o2)SC(=Nc2ccccc2)N1CCc1c[nH]c2ccccc12	> 35 µM (inactive)
COc1ccc(OC[C@@H](O)CNC(=O)c2cccc3c2C(=O)c2ccc(-c4ccc(F)cc4OCc4ccccc4)cc2S3(=O)=O)cc1	> 35 µM (inactive)
CCCc1ccc(OCc2ccc(C(=O)N/N=C/c3cccc([N+](=O)[O-])c3)o2)c(OC)c1	7.31 µM
O=C(c1ccc(COc2ccc3ccccc3c2)o1)N1N=C(C(F)F)CC1(O)C(F)F (configuration not stated)	> 35 µM (inactive)
O=C(COc1ccc(/C=N/NC(=O)c2cc3ccccc3o2)cc1Cl)Nc1ccccc1	8.65 µM

SMILES	AC50
COc1cc(NC(=O)c2ccc(Cl)cc2Cl)ccc1-c1cc2ccccc2oc1=O	> 35 µM (inactive)
COc1cc(/C=C(/C#N)c2nc3ccccc3[nH]2)ccc1OCC(=O)Nc1ccccc1C	3.01 µM
CC(C)(C)C1CCc2onc(C(=O)Nc3cccc(O)c3)c2C1 (configuration not stated)	> 35 µM (inactive)
COc1ccc(Cn2c(SCc3ccc(C)cc3)nc3cc(OC)c(OC)cc3c2=N)cc1Cl	27.1 µM
c1ccc(-c2sc3ccccc3c2-c2ccc(OCCN3CCCC3)cc2)cc1	> 35 µM (inactive)
COc1cc(/C=C(/C#N)C(=O)Nc2ccc(Cl)cc2)ccc1Oc1nc(Cl)ncc1F	> 35 µM (inactive)
CCOC(=O)c1c(C)oc2c1c(CN1CCN(C(=O)OCC)CC1)c(O)c1ccccc12	26.3 µM
Cc1nn(-c2ccccc2)c(Cl)c1CN(C(=O)CCl)c1ccc(Cl)cc1	> 35 µM (inactive)
CCOC(=O)c1ccc(-c2ccc(/C=N/NC(=O)CN(c3cccc(C)c3)S(C)(=O)=O)o2)cc1	> 35 µM (inactive)
Cc1ccc(Sc2c([N+](=O)[O-])c(=O)n(C)c3ccccc23)cc1	> 35 µM (inactive)
COc1ccc(NC(=O)CSc2nc3ccc(Nc4nc(N5CCOCC5)nc(N5CCOCC5)n4)cc3s2)cc1	> 35 µM (inactive)
CCOC(=O)/C(=C\c1cccnc1)C(=O)c1cc(C(C)=O)c(Nc2ccccc2)s1	> 35 µM (inactive)
COc1ccc(N(C(=O)CCl)C(C(=O)NCCc2ccccc2)c2cccs2)cc1Cl (configuration not stated)	> 35 µM (inactive)
CCOC(=O)/C=c1\s/c(=C\c2ccc(C(=O)OC)cc2)c(=O)n1CC(=O)Nc1ccccc1	> 35 µM (inactive)
CN(C)C/C=C(\c1ccc(Br)cc1)c1cccnc1	> 35 µM (inactive)
COc1ccc(C=C2C=C(C(C)(C)C)C(=O)C(C(C)(C)C)=C2)cc1OC	5.9 µM
Cc1cccc(Nc2nc(N)c([N+](=O)[O-])c(N3CCCC(C)C3)n2)c1 (configuration not stated)	> 35 µM (inactive)
Cc1nn(-c2ccccc2)c(C)c1/C=N/NC(=O)CSc1nc2ccccc2c(=O)n1-c1ccc(Br)cc1	> 35 µM (inactive)
CCc1nn(-c2cc(Oc3cccc4ccccc34)nc(-c3ccccc3)n2)c(N)c1C#N	> 35 µM (inactive)
Cc1ccc(S(=O)(=O)c2nnn3c2nc(Nc2cccc(C)c2)c2ccccc23)cc1	> 35 µM (inactive)
CC(=O)OC(C)(C)/C=C/C(=O)C(C)(O)C1[C@H](O)C[C@@]2(C)C3CC=C4C(CC[C@@H](O)C4(C)C)[C@]3(CO)C(=O)C[C@]12C (some centres not stated)	> 35 µM (inactive)
Cc1ccc(C)c(S(=O)(=O)NCC(=O)Nc2sc3c(c2C(N)=O)CCC(C)C3)c1 (configuration not stated)	> 35 µM (inactive)

SMILES	AC50
Oc1ccc(/C=N/N2CCN(C3c4ccccc4-c4ccccc43)CC2)cc1O	> 35 µM (inactive)
CCS(=O)(=O)c1ncc(Cl)c(C(=O)Nc2ccccc2OC)n1	> 35 µM (inactive)
CCC(Sc1nc2cc3c(cc2c(=O)n1Cc1ccco1)OCO3)C(=O)Nc1cccc(OC)c1 (configuration not stated)	> 35 µM (inactive)
CC(C)c1cccc(-c2ccc3c(c2)S(=O)(=O)c2cccc(C(=O)NC4CCCC4)c2C3=O)c1	> 35 µM (inactive)
Cc1ccc(C#N)c(SCC(=O)Nc2nccs2)n1	> 35 µM (inactive)
Cc1cc(C(=O)CCl)c(C)n1CCc1ccc(Cl)cc1	> 35 µM (inactive)
COc1ccc(-c2cc(=O)oc3c(C)c(OC(=O)c4cccs4)ccc23)cc1	> 35 µM (inactive)
O=C1C2C3C=CC(CO)(O3)C2C(=O)N1c1ccc(-c2ccccc2)cc1 (configuration not stated)	> 35 µM (inactive)
O=C(Oc1cccc(/C=N/Nc2nc(Nc3ccccc3)nc(N3CCOCC3)n2)c1)c1ccco1	> 35 µM (inactive)
CCOc1ccc(NCc2cccn2-c2nnc(N3CCC(C(=O)NCCCN4CC(C)CC(C)C4)CC3)s2)cc1 (configuration not stated)	> 35 µM (inactive)
Cc1ccc(C2(c3ccc(C)cc3)CC2C(=O)Nc2ccc([N+](=O)[O-])cc2O)cc1 (configuration not stated)	> 35 µM (inactive)
CCN(C(=O)CCN1C(=O)c2ccccc2S1(=O)=O)c1ccccc1	> 35 µM (inactive)
COc1ccc(C(=O)/C=C/C(=O)N(CC(=O)NC2CCCCC2)Cc2cccs2)c(O)c1	5.69 µM
O=C(Nc1ccc([N+](=O)[O-])cc1)c1nc[nH]c1C(=O)NC1CCCCC1	> 35 µM (inactive)
COc1cc2ncnc(NCc3ccc(F)cc3)c2cc1OC	> 35 µM (inactive)
COc1ccc(-c2c(C#N)c(N)nc(Sc3ccc(Cl)cc3)c2C#N)cc1	> 35 µM (inactive)
CCC1CCCCN1S(=O)(=O)c1ccc(NC(=O)c2nc(S(C)(=O)=O)ncc2Cl)cc1 (configuration not stated)	> 35 µM (inactive)
N#Cc1cccnc1N1CCN(C(=O)c2cccc3c2C(=O)c2ccc(-c4ccc(Cl)c(C(F)(F)F)c4)cc2S3(=O)=O)CC1	> 35 µM (inactive)
CC(=O)Nc1ncnc2c1c(-c1ccc(Cl)cc1)nn2C(C)(C)C	> 35 µM (inactive)
COc1cc(NC(=O)c2ccccc2F)ccc1NC(=O)c1cc2ccccc2o1	> 35 µM (inactive)
Cc1cc(NC(=O)CSc2nc3cc(Cl)ccc3c(=O)n2Cc2ccco2)no1	> 35 µM (inactive)
